Series [1] has as its target T1, Aurora kinase A (Homo sapiens) (UniProt O14965).
T1 sequence (whole entry): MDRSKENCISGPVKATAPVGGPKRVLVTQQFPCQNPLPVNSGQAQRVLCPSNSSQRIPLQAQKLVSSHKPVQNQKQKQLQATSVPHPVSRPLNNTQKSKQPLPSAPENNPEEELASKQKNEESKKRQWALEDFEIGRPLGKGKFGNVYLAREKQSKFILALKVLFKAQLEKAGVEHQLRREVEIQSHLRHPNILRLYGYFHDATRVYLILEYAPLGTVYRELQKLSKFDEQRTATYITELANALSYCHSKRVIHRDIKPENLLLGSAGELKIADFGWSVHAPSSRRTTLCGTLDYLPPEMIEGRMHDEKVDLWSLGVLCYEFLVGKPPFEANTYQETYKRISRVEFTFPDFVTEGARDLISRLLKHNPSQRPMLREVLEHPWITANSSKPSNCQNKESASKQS
The series can be described thus: Inhibition of Aurora A (unknown origin) using myelin protein as substrate assessed as ADP generation at 10 uM after 60 mins by ADP-glo assay relative to staurosporine. In outline: (§1)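 Aurora A and Aurora B activity read by ADP-Glo, measuring ADP formed from ATP during the kinase reaction. Compounds tested at 10 μM. Inhibition expressed as percentage relative to the staurosporine positive control.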

Series [2] concerns the target T2, Aurora kinase B (Homo sapiens, UniProt Q96GD4). Nature of the series: Inhibition of Aurora B (unknown origin) using myelin protein as substrate assessed as ADP generation at 10 uM after 60 mins by ADP-glo assay relative to staurosporine. Summed up: as §1
Series [3] has as its target T2, Aurora kinase B. Nature of the series: Inhibition of Aurora B (unknown origin) using myelin protein as substrate assessed as ADP generation after 60 mins by ADP-glo assay.
The next series relates to MDA-MB-231. The series can be described thus: Cytotoxicity against human MDA-MB-231 cells assessed as reduction in cell growth after 48 hrs by SRB assay. The class given is functional. The following applies: MDA-MB-231, 48 h.
The nature of series [4]: Cytotoxicity against human PC3 cells assessed as reduction in cell growth after 48 hrs by SRB assay. The class given is functional. The following applies: PC-3, 48 h.
For a further series, the system named is ACHN. Nature of the series: Cytotoxicity against human ACHN cells assessed as reduction in cell growth after 48 hrs by SRB assay. The class given is functional.
A short description of series [5]: Cytotoxicity against human HCT15 cells assessed as reduction in cell growth after 48 hrs by SRB assay. The class given is functional. The note with it: HCT-15, 48 h.
Series [6] can be described thus: Cytotoxicity against human NUGC3 cells assessed as reduction in cell growth after 48 hrs by SRB assay. The class given is functional. The following applies: NUGC-3, 48 h.
The next series concerns NCI-H23. Nature of the series: Cytotoxicity against human NCI-H23 cells assessed as reduction in cell growth after 48 hrs by SRB assay. The note with it: NCI-H23, 48 h. The class given is functional.
Another series deals with PC-3. The series can be described thus: Antitumor activity against human PC3 cells xenografted in nu/nu BALB/c mouse assessed as tumor growth inhibition at 50 mg/kg, po administered qd for 16 days relative to control. The class given is functional, organism-based. Summed up: (§2)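 PC-3 prostate tumours grown as xenografts in nude mice. Dosed orally at 50 mg/kg once daily for 16 days; vehicle was 10% dimethylacetamide plus 10% Tween 80 in water. Tumour volume measured every two or three days, tumours weighed after harvest on day 16, and body weight followed throughout. Treated groups compared with vehicle by Student's t-test.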

Another series has as its system Mus musculus. The series can be described thus: Toxicity in nu/nu BALB/c mouse xenografted with human PC3 cells assessed as loss in body weight at 50 mg/kg, po administered qd for 16 days measured during compound dosing. The following applies: in vivo, 384 h. The class given is organism-based, PC-3. Summed up:
as §2

Activity calls are given as the source filed them. The rule behind the calls is not given here.

T2 sequence (Q96GD4 whole entry): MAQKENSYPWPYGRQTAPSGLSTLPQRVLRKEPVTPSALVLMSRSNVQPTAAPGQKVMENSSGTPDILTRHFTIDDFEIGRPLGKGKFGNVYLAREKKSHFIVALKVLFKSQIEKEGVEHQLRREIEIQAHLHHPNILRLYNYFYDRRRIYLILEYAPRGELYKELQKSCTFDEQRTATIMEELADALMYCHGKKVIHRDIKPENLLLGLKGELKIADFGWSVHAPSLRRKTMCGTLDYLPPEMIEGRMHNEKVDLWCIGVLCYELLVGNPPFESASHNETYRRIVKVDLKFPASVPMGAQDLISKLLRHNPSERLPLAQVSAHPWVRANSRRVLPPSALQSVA

In the case of `O=C(Nc1ccc(Br)cc1)Nc1ccc(CNc2nc3ccc(OCCN4CCOCC4)cc3o2)cc1`, in series [1], the inhibition result was “inactive”. Moreover, the inhibition on Aurora kinase B [2] is 69%.

As for `O=C(Nc1ccc(CNc2nc3ccc(OCCN4CCOCC4)cc3o2)cc1)Nc1ccc(Cl)cc1Cl`, the inhibition in series [1] turned out to be 8%; on Aurora kinase B [2], 86%. Besides, the IC50 at Aurora kinase B [3] stood at 0.7 µM.

Consider `O=C(Nc1ccc(Cl)cc1)Nc1ccc(CNc2nc3ccc(OCCN4CCOCC4)cc3o2)cc1`, for which the results for the inhibition (in series [1]; on Aurora kinase B [2]) were 5% and 66%, respectively. Further, the GI50 is 7.6 µM with MDA-MB-231; 6.2 µM in series [4]; 2.2 µM in the series on ACHN; 4.8 µM in series [5]; 5.5 µM in series [6]; 4 µM in the series on NCI-H23. Also, on Aurora kinase B [3], the IC50 was 10.2 µM.

For the compound `O=C(Nc1ccc(Cl)cc1)Nc1ccc(COc2ccc3oc(NCCN4CCOCC4)nc3c2)cc1`, the inhibition is 4% in series [1] and 37% at Aurora kinase B [2].

In the case of `O=C(Nc1ccc(Cl)cc1)Nc1ccc(CNc2nc3cc(OCCN4CCOCC4)ccc3o2)cc1`, the figures for the inhibition (in series [1]; on Aurora kinase B [2]) were 8% and 42%, respectively.

Regarding `O=C(Nc1cccc(CNc2nc3ccc(OCCN4CCOCC4)cc3o2)c1)c1ccccc1`, the inhibition at Aurora kinase B [2] was determined as 1%.

For `O=C(Nc1ccc(Cl)cc1)Nc1cccc(CNc2nc3ccc(OCCN4CCOCC4)cc3o2)c1`, the values for the inhibition (in [1]; on Aurora kinase B [2]) were 8% and 45%, respectively.

Regarding `O=C(Nc1ccc(COc2ccc3nc(NCCN4CCOCC4)oc3c2)cc1)Nc1ccc(Cl)c(Cl)c1`, the inhibition in series [1] is 2%; on Aurora kinase B [2], 70%. Moreover, the IC50 on Aurora kinase B [3] amounted to 49.4 µM.

In the case of `O=C(Nc1ccccc1CNc1nc2ccc(OCCN3CCOCC3)cc2o1)c1ccccc1`, the inhibition result on Aurora kinase B [2] is “inactive”.

Regarding `COc1ccc(NC(=O)Nc2ccc(CNc3nc4ccc(OCCN5CCOCC5)cc4o3)cc2)cc1`, the figures for the inhibition (in [1]; on Aurora kinase B [2]) were 10% and 76%, respectively.

Consider `O=C(Nc1ccc(Cl)cc1)Nc1ccc(COc2ccc3nc(NCCN4CCOCC4)oc3c2)cc1`, for which the inhibition entry in series [1] is “inactive”. Besides, the inhibition at Aurora kinase B [2] came to 94%. Besides, the IC50 on Aurora kinase B [3] stood at 50.4 µM.

Take `O=C(Nc1ccc(CNc2nc3ccc(OCCN4CCOCC4)cc3o2)cc1)Nc1cccc(F)c1`: the inhibition is 7% in series [1] and 63% at Aurora kinase B [2].

Turning to `O=C(Nc1ccccc1)Nc1cccc(COc2ccc3nc(NCCN4CCOCC4)oc3c2)c1`, the inhibition amounted to 1% in [1] and 80% at Aurora kinase B [2].

With `O=C(Nc1ccc(COc2ccc3oc(NCCN4CCOCC4)nc3c2)cc1)Nc1ccc(Cl)c(Cl)c1`, the results for the inhibition (in series [1]; on Aurora kinase B [2]) were 5% and 74%, respectively.

With `O=C(Nc1ccc(CNc2nc3ccc(OCCN4CCOCC4)cc3o2)cc1)c1ccccc1`, the inhibition on Aurora kinase B [2] is 21%.

For `O=C(Nc1ccc(Br)cc1)Nc1ccc(CNc2nc3cc(OCCN4CCOCC4)ccc3o2)cc1`, the figures for the inhibition (in [1]; on Aurora kinase B [2]) were -6% and 35%, respectively.

Consider `O=C(Nc1ccccc1)Nc1ccc(CNc2nc3ccc(OCCN4CCOCC4)cc3o2)cc1`, for which the inhibition amounted to 15% in series [1] and 40% at Aurora kinase B [2].

With `O=C(Nc1ccc(Br)cc1)Nc1ccc(COc2ccc3oc(NCCN4CCOCC4)nc3c2)cc1`, the inhibition amounted to 3% in series [1] and 74% at Aurora kinase B [2].

As to `O=C(Nc1cccc(Cl)c1)Nc1cccc(CNc2nc3ccc(OCCN4CCOCC4)cc3o2)c1`, the inhibition result at Aurora kinase B [2] is “inactive”.

For `O=C(Nc1ccc(CNc2nc3ccc(OCCN4CCOCC4)cc3o2)cc1)Nc1cccc(Cl)c1`, the inhibition in series [1] stood at 13%; on Aurora kinase B [2] it was 58%.

For `O=C(Nc1ccc(F)cc1)Nc1ccc(CNc2nc3ccc(OCCN4CCOCC4)cc3o2)cc1`, in series [1], the inhibition entry was “inactive”. Besides, the inhibition on Aurora kinase B [2] came to 34%.

Take `O=C(Nc1ccc(Br)cc1)Nc1ccc(COc2ccc3nc(NCCN4CCOCC4)oc3c2)cc1`: the inhibition entry in series [1] is “inactive”. Further, the inhibition on Aurora kinase B [2] stood at 55%.

Take `O=C(Nc1ccc(CNc2nc3ccc(OCCN4CCOCC4)cc3o2)cc1)Nc1ccc(Cl)c(Cl)c1`: the inhibition in series [1] came out at 24%; on Aurora kinase B [2], 88%. Further, the TGI result in the series with PC-3 was “Active”. Moreover, the GI50 in the series with MDA-MB-231 was determined as 5 µM; in series [4] it was 4.8 µM; in the series on ACHN, 2.6 µM; in [5] it was 3 µM; in series [6] it was 8.4 µM; in the series on NCI-H23 it was 3.4 µM. In addition, the Activity entry in the series on Mus musculus was “Non-toxic”. Besides, the IC50 on Aurora kinase B [3] came to 0.6 µM.

For the compound `Cc1ccc(NC(=O)Nc2ccc(CNc3nc4ccc(OCCN5CCOCC5)cc4o3)cc2)cc1`, in series [1], the inhibition result was “inactive”. On Aurora kinase B [2], the inhibition stood at 65%.

In the case of `O=C(Nc1ccccc1)Nc1cccc(CNc2nc3ccc(OCCN4CCOCC4)cc3o2)c1`, the inhibition at Aurora kinase B [2] turned out to be 30%.

The values are drawn from ChEMBL document CHEMBL3808344, “Design and synthesis of novel benzoxazole analogs as Aurora B kinase inhibitors” (Bioorg Med Chem Lett, 2016).
